Published values of several laboratories.
Lines come from different studies, so protocols differ.
Observed: metabolic stability
Species: human
Sample: liver microsomes

`CCS(=O)(=O)N1CCC2(CC1)NC(=O)N(c1ccc(F)c(C(F)(F)F)c1)C2=O` gave a microsomal CLint of less than 7 µL/min/mg.
The microsomal CLint of `Cc1ccc(Oc2ccc(NC(=O)COc3ccccc3N3CCCC3=O)cc2)cc1` is reported as 132 µL/min/mg.
The microsomal CLint of `O=c1c2ccc(OCc3cccc(OC(F)(F)F)c3)cc2[nH]c2cc(Cl)cc(F)c12` is reported as 16.1 µL/min/mg (1 µM; pH 7.4).
`c1ccc(Oc2ccc(Nc3c4c(nc5ccccc35)CCC4)cc2)cc1` gave a microsomal CLint of 31 µL/min/mg (0.5 µM).
`COc1cnc(Nc2cnnc3ccc(-c4ccc(N5CCN(C)CC5)cc4)cc23)nc1` gave a microsomal CLint of 93 µL/min/mg.
`CCC(F)(F)c1cc(N2C(=O)NC(C)(C)C2=O)ccc1F` gave a microsomal CLint of less than 7 µL/min/mg.
`Cc1ccc(N(C)c2ccc(NC(=O)CN(C)c3cc(F)ccc3N3CCCC3=O)cc2)cc1` has a microsomal CLint of 260 µL/min/mg.
`NCCCOCC(=O)N1CCC[C@H](C(=O)NCc2nc(-c3ccc(C4CC4)cc3)cs2)C1` has a microsomal CLint of 11 µL/min/mg (0.5 µM).
For `Cc1ccc(Nc2cnnc3ccc(-c4ccc(N5CCCN(C)CC5)cc4)cc23)cn1`, the microsomal CLint was 75 µL/min/mg.
`CC1(C)NC(=O)N(c2ccc(F)c(CC(F)(F)F)c2)C1=O` gave a microsomal CLint of less than 7 µL/min/mg.
`Cc1[nH]c(C)c(S(=O)(=O)Nc2ccc(C(F)(F)F)c(Cl)c2)c1C(=O)N1CCC(F)(F)C1` has a microsomal CLint of 68 µL/min/mg.
`O=c1c2c([nH]c3cc(Oc4ccc(OC(F)(F)F)cc4)c(F)cc13)CCCC2` gave a microsomal CLint of 72.5 µL/min/mg (1 µM; pH 7.4).
For `COCC(=O)N1CCC[C@H](C(=O)NCc2nc(-c3cccnc3)cs2)C1`, the microsomal CLint was less than 7 µL/min/mg (0.5 µM).
The microsomal CLint of `O=c1c2ccc(OCc3cccc(C(F)(F)F)c3)cc2[nH]c2ccc(Cl)c(F)c12` is reported as 2.73 µL/min/mg (1 µM; pH 7.4).
For `Cc1ccc(Oc2ccc(NC(=O)CNc3ccccc3N3CCCC3=O)cc2)cc1`, the microsomal CLint was 102 µL/min/mg.
With `N#Cc1ccc(-c2csc(CNC(=O)[C@H]3CCCN(C(=O)COC4CC4)C3)n2)cc1` the microsomal CLint was 49 µL/min/mg (0.5 µM).
For `CC1(C(F)(F)F)NC(=O)N(c2ccc(F)c(C(F)(F)F)c2)C1=O` (stereo not drawn), the microsomal CLint was less than 7 µL/min/mg.
With `O=c1c2c([nH]c3ccc(Oc4ccc(OC(F)(F)F)cc4)cc13)CCCC2` the microsomal CLint was 55.3 µL/min/mg (1 µM; pH 7.4).
With `CC1(C)NC(=O)N(c2cc(C(F)(F)F)c(F)cc2C#N)C1=O` the microsomal CLint was less than 7 µL/min/mg.
`O=C(NCc1nc(-c2ccccc2)cs1)[C@H]1CCCN(C(=O)[C@@H]2CCCO2)C1` has a microsomal CLint of 36 µL/min/mg (0.5 µM).
With `CCN(c1ccc(C)cc1)c1ccc(NC(=O)CN(C)c2ccccc2N2CCCC2=O)cn1` the microsomal CLint was 408 µL/min/mg.
With `Cc1[nH]c(C)c(S(=O)(=O)Nc2ccc(C(F)(F)F)c(Cl)c2)c1C(=O)N(C)C` the microsomal CLint was 79 µL/min/mg.
With `Cc1ccc(N(c2ccc(NC(=O)CN(C)c3ccccc3N3CCCC3=O)cc2)C(C)C)cc1` the microsomal CLint was 319 µL/min/mg.
With `CN(C)CCOc1ccc2c(=O)c3c([nH]c2c1)CCCC3` the microsomal CLint was 8.08 µL/min/mg (1 µM; pH 7.4).
With `CC1(C)CCC(C(=O)NCc2nc(-c3ccc(C#N)cc3)cs2)CN1C(=O)COCCF` (racemic) the microsomal CLint was 219 µL/min/mg (0.5 µM).
The microsomal CLint of `O=C(O)Cc1ccccc1Nc1c(Cl)cccc1Cl` is reported as 201 µL/min/mg (2 µM; pH 7.4).
For `O=C1c2ccccc2C(=O)N1CCCN1CCN(C(c2ccc(F)cc2)c2ccc(F)cc2)CC1`, the microsomal CLint was 39 µL/min/mg (100 ng/mL).
`COCC(=O)N1CCC[C@H](C(=O)NCc2nc(-c3ccc(Cl)cc3)cs2)C1` gave a microsomal CLint of 25 µL/min/mg (0.5 µM).
The microsomal CLint of `Cc1ccc(Oc2ccc(NC(=O)CN(C)c3ccccc3N3CCCC3=O)cc2)cc1` is reported as 383 µL/min/mg.
`Cc1ccc(OCC(=O)N[C@@H](Cc2c[nH]c3ccccc23)C(=O)OC(C)C)cc1` gave a microsomal CLint of 14.6 µL/min/mg (20 mM).
For `CCONC(=O)N1CCC[C@H](C(=O)N[C@H](C)c2nc(-c3ccc(C#N)cc3)cs2)C1`, the microsomal CLint was 17 µL/min/mg (0.5 µM).
The microsomal CLint of `Cc1ccc(N(C)c2ccc(NC(=O)CN(C)c3cccnc3N3CCCC3=O)cc2)cc1` is reported as 222 µL/min/mg.
`CC1(C)NC(=O)N(c2ccc(F)c(Br)c2)C1=O` gave a microsomal CLint of less than 7 µL/min/mg.
`O=c1c2c(F)cc(Cl)cc2[nH]c2cccc(Oc3ccc(OC(F)(F)F)cc3)c12` has a microsomal CLint of 5.86 µL/min/mg (1 µM; pH 7.4).
`CC1(C(F)F)NC(=O)N(c2ccc(F)c(C(F)(F)F)c2)C1=O` (stereo not drawn) gave a microsomal CLint of less than 7 µL/min/mg.
With `CCCCCCCCCCCCCCCC(=O)NCCOC(=O)C[C@@H](CN)CC(C)C` the microsomal CLint was 22.9 µL/min/mg (1 µM; pH 7.4).
`O=c1c2c([nH]c3cc(Oc4ccc(OC(F)(F)F)cc4)ccc13)CCCC2` has a microsomal CLint of 51.8 µL/min/mg (1 µM; pH 7.4).
With `CONC(=O)c1cccc2c1cc(C)n2-c1nc2c(c(NCc3ccccc3)n1)CCCN2` the microsomal CLint was 98.7 µL/min/mg (1 µM; pH 7.4).
The microsomal CLint of `O=C(NCc1nc(-c2ccccc2)cs1)[C@H]1CCCN(C(=O)COCC2CC2)C1` is reported as 102 µL/min/mg (0.5 µM).
With `Cc1ccc(Oc2ccc(NC(=O)CNc3ccccc3-n3cncn3)cc2)cc1` the microsomal CLint was 98 µL/min/mg.
For `CC1(C)NC(=O)N(c2ccc3c(c2)OC(F)(F)O3)C1=O`, the microsomal CLint was less than 7 µL/min/mg.
For `COc1ccc(Oc2ccc3c(=O)c4c(F)cc(Cl)cc4[nH]c3c2)cc1`, the microsomal CLint was 12.3 µL/min/mg (1 µM; pH 7.4).
